Series [1] has as its target T1, Kinesin-like protein KIF11 (Homo sapiens, UniProt P52732).
T1 sequence (P52732 whole entry): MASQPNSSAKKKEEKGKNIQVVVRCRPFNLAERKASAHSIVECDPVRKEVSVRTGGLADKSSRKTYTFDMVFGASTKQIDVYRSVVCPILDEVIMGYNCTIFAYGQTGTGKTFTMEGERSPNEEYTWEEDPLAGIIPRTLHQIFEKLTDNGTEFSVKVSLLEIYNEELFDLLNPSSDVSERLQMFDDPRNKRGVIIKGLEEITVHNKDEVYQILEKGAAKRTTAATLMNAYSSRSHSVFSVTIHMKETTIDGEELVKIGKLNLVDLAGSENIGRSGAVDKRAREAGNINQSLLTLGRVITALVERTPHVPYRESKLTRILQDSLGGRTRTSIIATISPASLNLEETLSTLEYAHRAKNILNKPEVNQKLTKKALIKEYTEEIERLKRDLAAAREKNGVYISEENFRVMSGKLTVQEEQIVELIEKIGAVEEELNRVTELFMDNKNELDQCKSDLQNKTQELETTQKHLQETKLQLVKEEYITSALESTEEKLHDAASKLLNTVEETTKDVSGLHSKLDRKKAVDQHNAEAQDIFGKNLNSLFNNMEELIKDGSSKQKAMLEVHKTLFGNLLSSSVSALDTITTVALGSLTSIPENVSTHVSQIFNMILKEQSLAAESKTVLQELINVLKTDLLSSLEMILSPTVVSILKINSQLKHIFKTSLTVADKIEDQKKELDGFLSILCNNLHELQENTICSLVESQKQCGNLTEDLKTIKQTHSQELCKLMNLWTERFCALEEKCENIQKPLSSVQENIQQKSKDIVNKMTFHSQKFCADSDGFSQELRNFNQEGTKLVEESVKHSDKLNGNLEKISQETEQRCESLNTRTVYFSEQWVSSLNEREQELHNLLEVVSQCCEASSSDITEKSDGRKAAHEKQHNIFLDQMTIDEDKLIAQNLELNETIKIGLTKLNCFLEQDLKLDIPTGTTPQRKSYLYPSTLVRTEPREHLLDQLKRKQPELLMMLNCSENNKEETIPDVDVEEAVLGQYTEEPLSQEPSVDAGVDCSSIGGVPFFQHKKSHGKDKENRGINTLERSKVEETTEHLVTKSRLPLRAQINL
The series is described as follows: Inhibition of microtubule-stimulated kinesin spindle protein motor domain (unknown origin) ATPase activity preincubated for 20 mins followed by ATP addition measured after 15 mins by kinase-glo based luciferase reporter gene assay. Summed up: (§1)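 Inhibition of microtubule-activated KSP ATPase activity was measured in vitro. IC50 values come from three independent experiments. Percent inhibition was also measured at 20 µM.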
(In Kinase-Glo more light means more ATP remaining.)

The target of series [2] is T2, Kinesin-like protein KIF11 (Homo sapiens) (UniProt P52732).
T2 sequence (whole entry): T1 sequence (P52732 whole entry)
The series can be described thus: Inhibition of microtubule-stimulated kinesin spindle protein motor domain (unknown origin) ATPase activity at 20 uM preincubated for 20 mins followed by ATP addition measured after 15 mins by kinase-glo based luciferase reporter gene assay. Summed up: as §1

A short description of series [3]: Growth inhibition of human HeLa cells after 72 hrs by MTS assay. The format is functional. Summed up: (§2)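 Proliferation of HeLa and A549 cells was measured by MTS assay. GI50 values, or percent growth inhibition at a single concentration (30 µM), come from at least three independent experiments.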
On the technique in general: Formazan colour is commonly taken as a measure of viable cells.

Series [4] in a line: Growth inhibition of human A549 cells after 72 hrs by MTS assay. The format is functional. The settings on record: A549, 72 h. Summed up:
as §2

A short description of series [5]: Growth inhibition of human A549 cells at 30 uM after 72 hrs by MTS assay. The format is functional. The settings on record: A549, 72 h, read-out: GI. Summed up: as §2
The nature of series [6]: Solubility of the compound in DMEM medium at >50 uM by microscopic analysis. The format is physicochemical. The method, boiled down:
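During the 4 h mitotic assay in synchronized HeLa cells, the culture medium was inspected by microscopy for deposits of insoluble compound across the tested concentrations.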

Series [7] has as its target T2, Kinesin-like protein KIF11 (Homo sapiens). The series is described as follows: Inhibition of hmAG1-fused kinesin spindle protein (unknown origin) ATPase activity expressed in human HeLa cells assessed as accumulation of mitotic cells after 4 hrs by DAPI staining based fluorescence microscopy. It is filed as cell-based. Summed up:
(§3)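 Synchronized HeLa cells were given compound as they entered M phase and cultured 4 h at 37 °C. Cells were fixed and immunostained for α-tubulin and KSP, with DAPI for chromosomes. The relative mitotic index was averaged over two independent experiments. Mitotic phenotypes, such as prometaphase with monopolar spindles, were scored as a percentage of mitotic cells.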

For series [8] the target is unchanged. The series is described as follows: Inhibition of hmAG1-fused kinesin spindle protein (unknown origin) ATPase activity expressed in human HeLa cells assessed as prometaphase with monopolar spindles at 40 uM after 4 hrs by DAPI staining based fluorescence microscopy relative to control. It is filed as cell-based. Summed up:
as §3

Series [9] in a line: Drug uptake in cytoplasm of human HeLa cells expressing hmAG1-conjugated alpha-tubulin at 20 uM after 20 mins by fluorescence microscopic analysis. The format is ADME, cell-based. Summed up: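 Live HeLa cells expressing hmAG1-conjugated α-tubulin (cytoplasm marker) or histone H2B (nucleus marker) were incubated with 20 µM probe for 20 min at 37 °C. Probe localization was imaged by live-cell fluorescence microscopy.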

A short description of series [10]: Drug uptake in monoastral mitotic human HeLa cells expressing N-terminal hmAG1-tagged recombinant fluorescent KSP at 40 uM after 20 mins by fluorescence microscopic analysis. It is filed as ADME, cell-based. Summed up: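 HeLa cells stably expressing KSP fused at its N-terminus to hmAG1 were treated in mitosis with 40 µM probe for 20 min at 37 °C. Live-cell fluorescence microscopy compared probe signal with the fluorescent KSP signal in monoastral mitotic cells.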

In series [11] the target is T2, Kinesin-like protein KIF11 (Homo sapiens). The series is described as follows: Inhibition of hmAG1-fused kinesin spindle protein (unknown origin) ATPase activity expressed in human HeLa cells assessed as irregular accumulation of KSP in central region of mitotic cells at 40 uM after 4 hrs by DAPI staining based fluorescence microscopy. The format is cell-based.
The nature of series [12]: Drug uptake in human HeLa cells at G2 phase expressing N-terminal hmAG1-tagged recombinant fluorescent KSP at 20 uM after 20 mins by fluorescence microscopic analysis.
Series [13] in a line: Drug uptake in human HeLa cells at early mitotic phase expressing N-terminal hmAG1-tagged recombinant fluorescent KSP at 20 uM after 20 mins by fluorescence microscopic analysis.

Active and inactive are the calls of the source. The rule behind the calls is not given here.

With `FC(F)(F)c1ccc(-c2cn3ccc[n+]3[n-]2)cc1`, the 50% inhibitory concentration (IC50) – broadly, the point on the concentration scale where inhibition reaches its midpoint – in series [1] was above 20 µM. Besides, the inhibition – broadly, how much of the control response was suppressed – in [2] worked out at 34%. Moreover, the GI50 – broadly, the concentration that inhibits growth by half – in series [3] was 25 µM; in series [4], above 30 µM. The inhibition of growth at 30 µM in series [5] worked out at 6%.

In turn, `FC(F)(F)c1ccc(-c2ccc(-c3cn4ccc[n+]4[n-]3)cc2)cc1` had a half-inhibitory concentration (IC50) in series [1] of 6.8 µM. Moreover, the results for the 50% growth inhibitory concentration (GI50) in series [3] and in series [4] were 19 µM and 22 µM, respectively. In addition, the solubility entry in series [6] was “Insoluble”. The values for the inhibition result in [7] and in [8] were “Dose-dependent effect” and 63%, respectively. The Drug uptake result in series [9], in series [10], in series [12] and in series [13] was “Active” in each case. Further, in [11], the inhibition result was “Active”.

The values above are taken from ChEMBL document CHEMBL3868601, “Functional 1,3a,6a-triazapentalene scaffold: Design of fluorescent probes for kinesin spindle protein (KSP)” (Bioorg Med Chem Lett, 2016).
